Assay results: ChEMBL document CHEMBL1914449, “Lead optimization at C-2 and N-3 positions of thiazolidin-4-ones as HIV-1 non-nucleoside reverse transcriptase inhibitors” (Bioorg Med Chem, 2011)
≈ marks a conversion by molar mass, not a printed value.

System: Human immunodeficiency virus 1
Test: Antiviral activity against R5 tropic Human immunodeficiency virus 1 subtype B-ADA5 infected in human TZM-bl cells assessed as inhibition of virus-induced cytopathic effect after 2 days by luciferase assay
Assay type: functional, organism-based
Settings: Human immunodeficiency virus 1, subtype B-ADA5, TZM-bl, 48 h
How it was run: (§1)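 TZM-bl cells were seeded at 1 × 10^4 per well and incubated overnight at 37 °C in 5% CO2. Medium was then replaced with HIV-1 stock for 2 h at 37 °C, and compound concentrations giving >50% viability were added. After two days, luciferase activity was read as RLU. EC50 is the mean of two independent assays, each in duplicate. Nevirapine served as positive control.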

Structure (SMILES)	EC50 [µg/mL]
Cc1cc(N2C(=O)CSC2c2c(F)cccc2F)no1 (stereo not given)	1.34 (≈ 4.52 µM)
Cc1cccc(N2C(=O)CSC2c2c(Cl)cncc2Cl)n1 (stereo not given)	1.64 (≈ 4.82 µM)
CC(C)(C)c1cc(N2C(=O)CSC2c2c(Cl)cccc2Cl)no1 (stereo not given)	2.4 (≈ 6.46 µM)
Cc1cc(N2C(=O)CSC2c2c(Cl)cccc2Cl)no1 (stereo not given)	0.65 (≈ 1.97 µM)
Cc1nc(N2C(=O)CSC2c2c(Cl)cncc2Cl)ccc1Br (stereo not given)	2.17 (≈ 5.18 µM)
Cc1cc(N2C(=O)CSC2c2c(Cl)cccc2Cl)nc(C)c1Br (stereo not given)	0.85 (≈ 1.97 µM)
Cc1ccnc2c1NC(=O)c1cccnc1N2C1CC1 [NEVIRAPINE]	0.05 (≈ 0.188 µM)
Cc1cc(C)nc(N2C(=O)CSC2c2c(Br)cncc2Br)c1 (stereo not given)	1.21 (≈ 2.73 µM)

System: not listed separately
Test: Cytotoxicity in human TZM-bl cells assessed as cell viability after 48 hrs by MTT assay
Assay type: cell-based
Settings: not given
How it was run: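 TZM-bl (JC53BL-13) cells were seeded at 1 × 10^4 per well and incubated overnight at 37 °C in 5% CO2. Medium was replaced with a twofold dilution series of compound for 48 h, and viability was read by MTT absorbance. CC50 (50% cytotoxic concentration) is the mean of three independent assays, each in quadruplicate.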

Structure (SMILES)	CC50 at 48 h [µg/mL]
Cc1cc(N2C(=O)CSC2c2c(F)cccc2F)no1 (stereo not given)	62.7 (≈ 212 µM)
Cc1cccc(N2C(=O)CSC2c2c(Cl)cncc2Cl)n1 (stereo not given)	45 (≈ 132 µM)
CC(C)(C)c1cc(N2C(=O)CSC2c2c(Cl)cccc2Cl)no1 (stereo not given)	48.5 (≈ 131 µM)
Cc1cc(N2C(=O)CSC2c2c(Cl)cccc2Cl)no1 (stereo not given)	40.5 (≈ 123 µM)
Cc1nc(N2C(=O)CSC2c2c(Cl)cncc2Cl)ccc1Br (stereo not given)	66.7 (≈ 159 µM)
Cc1cc(N2C(=O)CSC2c2c(Cl)cccc2Cl)nc(C)c1Br (stereo not given)	2.5 (≈ 5.78 µM)
Cc1ccnc2c1NC(=O)c1cccnc1N2C1CC1 [NEVIRAPINE]	76.1 (≈ 286 µM)
Cc1cc(C)nc(N2C(=O)CSC2c2c(Br)cncc2Br)c1 (stereo not given)	49.8 (≈ 112 µM)

System: not listed separately
Test: Selectivity index, ratio of CC50 for human TZM-bl cells to EC50 for X4 tropic Human immunodeficiency virus 1 subtype B-3B
Assay type: cell-based
Settings: read-out: Ratio CC50/EC50
How it was run: (§2)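 Selectivity index is CC50/EC50. […] EC50 came from the 2-day luciferase (RLU) readout in HIV-1-infected TZM-bl cells (mean of two assays).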

Structure (SMILES)	selectivity ratio
Cc1cc(N2C(=O)CSC2c2c(F)cccc2F)no1 (stereo not given)	62
Cc1cccc(N2C(=O)CSC2c2c(Cl)cncc2Cl)n1 (stereo not given)	69.8
CC(C)(C)c1cc(N2C(=O)CSC2c2c(Cl)cccc2Cl)no1 (stereo not given)	32.6
Cc1cc(N2C(=O)CSC2c2c(Cl)cccc2Cl)no1 (stereo not given)	116
Cc1nc(N2C(=O)CSC2c2c(Cl)cncc2Cl)ccc1Br (stereo not given)	10.8
Cc1cc(N2C(=O)CSC2c2c(Cl)cccc2Cl)nc(C)c1Br (stereo not given)	2.4
Cc1ccnc2c1NC(=O)c1cccnc1N2C1CC1 [NEVIRAPINE]	1520
Cc1cc(C)nc(N2C(=O)CSC2c2c(Br)cncc2Br)c1 (stereo not given)	35.3

System: not listed separately
Test: Selectivity index, ratio of CC50 for human TZM-bl cells to EC50 for R5 tropic Human immunodeficiency virus 1 subtype B-ADA5
Assay type: toxicity, cell-based
Settings: read-out: Ratio CC50/EC50
How it was run: as §2

Structure (SMILES)	selectivity ratio
Cc1cc(N2C(=O)CSC2c2c(F)cccc2F)no1 (stereo not given)	46.8
Cc1cccc(N2C(=O)CSC2c2c(Cl)cncc2Cl)n1 (stereo not given)	27.4
CC(C)(C)c1cc(N2C(=O)CSC2c2c(Cl)cccc2Cl)no1 (stereo not given)	20
Cc1cc(N2C(=O)CSC2c2c(Cl)cccc2Cl)no1 (stereo not given)	62.3
Cc1nc(N2C(=O)CSC2c2c(Cl)cncc2Cl)ccc1Br (stereo not given)	30.7
Cc1cc(N2C(=O)CSC2c2c(Cl)cccc2Cl)nc(C)c1Br (stereo not given)	2.9
Cc1ccnc2c1NC(=O)c1cccnc1N2C1CC1 [NEVIRAPINE]	1520
Cc1cc(C)nc(N2C(=O)CSC2c2c(Br)cncc2Br)c1 (stereo not given)	41.1

System: Human immunodeficiency virus 1
Test: Antiviral activity against X4 tropic Human immunodeficiency virus 1 subtype D-UG070 infected in human TZM-bl cells assessed as inhibition of virus-induced cytopathic effect after 2 days by luciferase assay
Assay type: functional, organism-based
Settings: Human immunodeficiency virus 1, subtype D-UG070, TZM-bl, 48 h
How it was run: as §1

Structure (SMILES)	EC50 [µg/mL]
Cc1cc(N2C(=O)CSC2c2c(F)cccc2F)no1 (stereo not given)	1.9 (≈ 6.41 µM)
Cc1cccc(N2C(=O)CSC2c2c(Cl)cncc2Cl)n1 (stereo not given)	3.1 (≈ 9.11 µM)
CC(C)(C)c1cc(N2C(=O)CSC2c2c(Cl)cccc2Cl)no1 (stereo not given)	1.76 (≈ 4.74 µM)
Cc1cc(N2C(=O)CSC2c2c(Cl)cccc2Cl)no1 (stereo not given)	0.5 (≈ 1.52 µM)
Cc1nc(N2C(=O)CSC2c2c(Cl)cncc2Cl)ccc1Br (stereo not given)	8.45 (≈ 20.2 µM)
Cc1cc(N2C(=O)CSC2c2c(Cl)cccc2Cl)nc(C)c1Br (stereo not given)	0.29 (≈ 0.671 µM)
Cc1ccnc2c1NC(=O)c1cccnc1N2C1CC1 [NEVIRAPINE]	0.05 (≈ 0.188 µM)
Cc1cc(C)nc(N2C(=O)CSC2c2c(Br)cncc2Br)c1 (stereo not given)	2.1 (≈ 4.74 µM)

System: Human immunodeficiency virus 1
Test: Antiviral activity against R5 tropic Human immunodeficiency virus 1 subtype C-VB59 infected in human TZM-bl cells assessed as inhibition of virus-induced cytopathic effect after 2 days by luciferase assay
Assay type: functional, organism-based
Settings: Human immunodeficiency virus 1, subtype C-VB59, TZM-bl, 48 h
How it was run: as §1

Structure (SMILES)	EC50 [µg/mL]
Cc1cc(N2C(=O)CSC2c2c(F)cccc2F)no1 (stereo not given)	1.45 (≈ 4.89 µM)
Cc1cccc(N2C(=O)CSC2c2c(Cl)cncc2Cl)n1 (stereo not given)	1.95 (≈ 5.73 µM)
CC(C)(C)c1cc(N2C(=O)CSC2c2c(Cl)cccc2Cl)no1 (stereo not given)	1.8 (≈ 4.85 µM)
Cc1cc(N2C(=O)CSC2c2c(Cl)cccc2Cl)no1 (stereo not given)	0.35 (≈ 1.06 µM)
Cc1nc(N2C(=O)CSC2c2c(Cl)cncc2Cl)ccc1Br (stereo not given)	6.5 (≈ 15.5 µM)
Cc1cc(N2C(=O)CSC2c2c(Cl)cccc2Cl)nc(C)c1Br (stereo not given)	0.35 (≈ 0.81 µM)
Cc1ccnc2c1NC(=O)c1cccnc1N2C1CC1 [NEVIRAPINE]	0.05 (≈ 0.188 µM)
Cc1cc(C)nc(N2C(=O)CSC2c2c(Br)cncc2Br)c1 (stereo not given)	1.59 (≈ 3.59 µM)

System: not listed separately
Test: Selectivity index, ratio of CC50 for human TZM-bl cells to EC50 for X4 tropic Human immunodeficiency virus 1 subtype D-UG070
Assay type: toxicity, cell-based
Settings: read-out: Ratio CC50/EC50
How it was run: as §2

Structure (SMILES)	selectivity ratio
Cc1cc(N2C(=O)CSC2c2c(F)cccc2F)no1 (stereo not given)	33
Cc1cccc(N2C(=O)CSC2c2c(Cl)cncc2Cl)n1 (stereo not given)	14.5
CC(C)(C)c1cc(N2C(=O)CSC2c2c(Cl)cccc2Cl)no1 (stereo not given)	27.5
Cc1cc(N2C(=O)CSC2c2c(Cl)cccc2Cl)no1 (stereo not given)	81
Cc1nc(N2C(=O)CSC2c2c(Cl)cncc2Cl)ccc1Br (stereo not given)	7.89
Cc1cc(N2C(=O)CSC2c2c(Cl)cccc2Cl)nc(C)c1Br (stereo not given)	8.6
Cc1ccnc2c1NC(=O)c1cccnc1N2C1CC1 [NEVIRAPINE]	1520
Cc1cc(C)nc(N2C(=O)CSC2c2c(Br)cncc2Br)c1 (stereo not given)	23.7

System: not listed separately
Test: Selectivity index, ratio of CC50 for human TZM-bl cells to EC50 for R5 tropic Human immunodeficiency virus 1 subtype C-VB59
Assay type: toxicity, cell-based
Settings: read-out: Ratio CC50/EC50
How it was run: as §2

Structure (SMILES)	selectivity ratio
Cc1cc(N2C(=O)CSC2c2c(F)cccc2F)no1 (stereo not given)	43.2
Cc1cccc(N2C(=O)CSC2c2c(Cl)cncc2Cl)n1 (stereo not given)	23.1
CC(C)(C)c1cc(N2C(=O)CSC2c2c(Cl)cccc2Cl)no1 (stereo not given)	26.9
Cc1cc(N2C(=O)CSC2c2c(Cl)cccc2Cl)no1 (stereo not given)	116
Cc1nc(N2C(=O)CSC2c2c(Cl)cncc2Cl)ccc1Br (stereo not given)	10.3
Cc1cc(N2C(=O)CSC2c2c(Cl)cccc2Cl)nc(C)c1Br (stereo not given)	7.1
Cc1ccnc2c1NC(=O)c1cccnc1N2C1CC1 [NEVIRAPINE]	1520
Cc1cc(C)nc(N2C(=O)CSC2c2c(Br)cncc2Br)c1 (stereo not given)	31.3

Biological target: Human immunodeficiency virus type 1 reverse transcriptase (Human immunodeficiency virus 1) (UniProt Q72547)
Test: Inhibition of biotin-dNTP labeled HIV-1 reverse transcriptase using ABST as substrate at 100 ug/ml after 1 hr by ELISA
Settings: not given
How it was run: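 ELISA-format RT assay. Template/primer, biotin- and DIG-labelled dNTPs and RT enzyme in lysis buffer were incubated 1 h at 37 °C. The product was captured on streptavidin, detected with anti-DIG-peroxidase and ABTS substrate, and absorbance read at 405 nm. Activity is reported as percent inhibition of RT.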

Structure (SMILES)	inhibition [%]
Cc1cc(N2C(=O)CSC2c2c(F)cccc2F)no1 (stereo not given)	98.1
Cc1cccc(N2C(=O)CSC2c2c(Cl)cncc2Cl)n1 (stereo not given)	84.1
CC(C)(C)c1cc(N2C(=O)CSC2c2c(Cl)cccc2Cl)no1 (stereo not given)	50.4
Cc1cc(N2C(=O)CSC2c2c(Cl)cccc2Cl)no1 (stereo not given)	75.4
Cc1nc(N2C(=O)CSC2c2c(Cl)cncc2Cl)ccc1Br (stereo not given)	76.6
Cc1cc(N2C(=O)CSC2c2c(Br)cncc2Br)nc(C)c1Br (stereo not given)	62
Cc1cc(N2C(=O)CSC2c2c(Cl)cccc2Cl)nc(C)c1Br (stereo not given)	60.7
Cc1cc(C)nc(N2C(=O)CSC2c2c(Br)cncc2Br)c1 (stereo not given)	62.8

System: Human immunodeficiency virus 1
Test: Antiviral activity against X4 tropic Human immunodeficiency virus 1 subtype B-3B infected in human TZM-bl cells assessed as inhibition of virus-induced cytopathic effect after 2 days by luciferase assay
Assay type: functional, organism-based
Settings: 48 h
How it was run: as §1

Structure (SMILES)	EC50 [µg/mL]
Cc1cc(N2C(=O)CSC2c2c(F)cccc2F)no1 (stereo not given)	1.01 (≈ 3.41 µM)
Cc1cccc(N2C(=O)CSC2c2c(Cl)cncc2Cl)n1 (stereo not given)	0.65 (≈ 1.91 µM)
CC(C)(C)c1cc(N2C(=O)CSC2c2c(Cl)cccc2Cl)no1 (stereo not given)	1.49 (≈ 4.01 µM)
Cc1cc(N2C(=O)CSC2c2c(Cl)cccc2Cl)no1 (stereo not given)	0.35 (≈ 1.06 µM)
Cc1nc(N2C(=O)CSC2c2c(Cl)cncc2Cl)ccc1Br (stereo not given)	6.18 (≈ 14.7 µM)
Cc1cc(N2C(=O)CSC2c2c(Cl)cccc2Cl)nc(C)c1Br (stereo not given)	1.04 (≈ 2.41 µM)
Cc1ccnc2c1NC(=O)c1cccnc1N2C1CC1 [NEVIRAPINE]	0.05 (≈ 0.188 µM)
Cc1cc(C)nc(N2C(=O)CSC2c2c(Br)cncc2Br)c1 (stereo not given)	1.41 (≈ 3.18 µM)
